Experimental data taken from ChEMBL document CHEMBL1811839, “Lindenane disesquiterpenoids with anti-HIV-1 activity from Chloranthus japonicus” (J Nat Prod, 2011).

Experiments:
[1] = system: Human immunodeficiency virus 1; assay: (§1) Antiviral activity against wild type Human immunodeficiency virus 1 NL 4.3 pseudotyped with VSV-G envelope co-transfected with luciferase gene infected in human 293T cells assessed as inhibition of HIV1 replication administered 15 mins prior to infection measured after 48 hrs post infection by luciferase assay; format: functional, organism-based; conditions: Human immunodeficiency virus 1, NL 4.3, HEK-293T
In short: (§2)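 VSV-G plasmid co-transfected with env-deficient pNL4-3.luc.R-E vector (wild-type, RT-K103N or RT-Y181C) into 293T cells by modified Ca3(PO4)2 method; medium changed 16 h post-transfection; virion supernatant harvested 48 h, 0.45 μm filtered, p24 ELISA-quantified and diluted to 0.2 ng p24/mL. Target 293T cells plated 6 × 10^4/well a day before; compounds in DMSO added 15 min before infection; luciferase in lysates read 48 h post-infection; EFV positive control.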

[2] = Cytotoxicity against human C8166 cells by MTT assay; format: cell-based
In short: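 MTT assay on C8166 cells yielding CC50.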

[3] = system: Human immunodeficiency virus 1; assay: Antiviral activity against Human immunodeficiency virus 1 assessed as inhibition of virus-induced cytopathic effects by cell based assay; format: functional, organism-based
In short: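 HIV-1 cytopathic-effect inhibition assay yielding EC50; AZT positive control.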

[4] = Therapeutic index, ratio of CC50 for against human C8166 cells to EC50 for HIV-1; format: cell-based; conditions: read-out: Ratio CC50/EC50
[5] = system: Human immunodeficiency virus 1; assay: as §1, with “against” for “against wild type”, “4.3 harboring reverse transcriptase Y181C mutant” for “4.3”, “in” for “in human”; format: functional, organism-based; conditions: Human immunodeficiency virus 1, NL 4.3, HEK-293T; in short: as §2
[6] = system: Human immunodeficiency virus 1; assay: as §1, with “against” for “against wild type”, “4.3 harboring reverse transcriptase K103N mutant” for “4.3”, “in” for “in human”; format: functional, organism-based; conditions: Human immunodeficiency virus 1, NL 4.3, HEK-293T; in short: as §2

SMILES	EC50 [1]	CC50 [2]	EC50 [3]	selectivity ratio [4]	EC50 [5]	EC50 [6]
COC(=O)/C(C)=C1\C(=O)[C@H](O)[C@]2(C)C3=C(C[C@@H]4[C@]5(OC(=O)C6=C5C[C@H]5[C@](O)(COC(=O)/C=C(\C)COC(=O)[C@@H](O)CC(=O)OC6)[C@H]6C[C@H]6[C@]45C)[C@H]31)[C@H]1C[C@H]12 [SHIZUKAOL H]	830 nM	22 nM	3.3 nM	6.67	860 nM	2350 nM
C/C=C(\C)C(=O)OCC1=C2C[C@H]3[C@H](O)[C@H]4C[C@H]4[C@]3(C)[C@@H]3C[C@@]4(O)C5=C(/C(=C(/C)C(=O)OC)C(=O)[C@H](O)[C@@]5(C)[C@@H]5C[C@@H]54)[C@]23OC1=O [SHIZUKAOL C]	980 nM	89 nM	16 nM	5.56	1000 nM	1360 nM
COC(=O)/C(C)=C1\C(=O)[C@H](O)[C@]2(C)C3=C(C[C@@H]4[C@]5(OC(=O)C6=C5C[C@H]5[C@](O)(COC(=O)/C=C(\C)COC(=O)CCC(=O)OC6)[C@H]6C[C@H]6[C@]45C)[C@H]31)[C@H]1C[C@H]12 [SHIZUKAOL F]	110 nM	47 nM	4.3 nM	10.9	4050 nM	3390 nM
O=C1Nc2ccc(Cl)cc2[C@@](C#CC2CC2)(C(F)(F)F)O1 [EFAVIRENZ]	–	–	–	–	2 nM	24 nM
Cc1cn([C@H]2C[C@H](N=[N+]=[N-])[C@@H](CO)O2)c(=O)[nH]c1=O [ZIDOVUDINE]	–	–	–	1.02e+06	–	–
COC(=O)/C(C)=C1\C(=O)[C@H](O)[C@]2(C)C3=C(C[C@@H]4[C@]5(OC(=O)C6=C5C[C@H]5[C@](O)(COC(=O)/C(C)=C/COC(=O)CCC(=O)OC6)[C@H]6C[C@H]6[C@]45C)[C@H]31)[C@H]1C[C@H]12 [SHIZUKAOL B]	220 nM	20 nM	1.4 nM	14.4	500 nM	470 nM
